G6PDH CS: L. mesenteroides G6PDH inhibition counter-screen. inhibition, % at 5 µM. Purified L. mesenteroides G6PDH, diaphorase/resazurin coupled fluorescence, 45 min. 200,000 compounds, 0.12% hits. AID 1020; in the data active = inhibition above about 50%
PfGluPho inh: PfG6PD (Plasmodium falciparum) enzyme inhibition; PfGluPho enzyme, NADPH resazurin-diaphorase fluorescence; inhibition, % at 20 µM; 350,000 compounds, 0.78% hits; AID 504690;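 active = inhibition reaching at least a set limit at 20 µM in the primary screen, cut at about 59% in these data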;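 note: 0% = DMSO wells with substrate and 100% = DMSO wells lacking glucose-6-phosphate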
HKDC1 inhibitor: HKDC1 (human) hexokinase inhibition | 340,000 compounds, 0.16% hits | Q2TB90 | recombinant HKDC1, G6PDH/diaphorase resazurin coupled fluorescence | inhibition, % at 20 µM;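 active = inhibition above about 35% when tested at 20 µM, limit read from the data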;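 note: plate controls were DMSO wells with enzyme for no effect and DMSO wells lacking enzyme for full effect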
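Assay system: in-house recombinant HK5 (HKDC1) enzyme. Input: HKDC1 at 5 µg/mL. Medium: Tris pH 8.0 buffer with MgCl2, Tween-20, BSA, BME. Dosing: single 20 µM dose. Schedule: 90 min reaction incubation at room temperature, dark. Signal: resazurin-to-resorufin fluorescence via G6PDH and diaphorase coupling, 525/613 nm. Controls: DMSO-enzyme wells negative, buffer-substituted wells positive.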
Diaph inh CS: counter-screen for diaphorase-based assays: diaphorase inhibitors and chemical oxidizers; diaphorase resazurin-to-resorufin fluorescence, NADH, 16 min; bacterial (C. kluyveri) enzyme, not human; inhibition, % at 20 µM; 190,000 compounds, 0.69% hits; AID 1217;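 active = primary screen inhibition at 20 µM above a set limit, cut at about 50% in these data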;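 note: plate controls were DMSO with full reaction for no effect and wells lacking NADH for full effect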
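System: Diaphorase enzyme from Clostridium kluyveri | Amount: Enzyme working solution with 0.14 U/mL diaphorase | Benchmarks: No-NADH positive control and DMSO neutral control | Signal: Fluorescence of resorufin formed from resazurin, Ex 544/Em 590 nm | Schedule: 16-min room-temperature incubation before reading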
PfG6PD confirm: confirmation of Plasmodium falciparum G6PD inhibitors. shares compounds with PfGluPho inh. recombinant PfGluPho, NADPH-diaphorase-resazurin fluorescence. inhibition, % at 20 µM. 2,400 compounds, 34% hits. AID 504753;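 active = inhibition of at least 50% at 20 µM in any single replicate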;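 note: 0% = DMSO with substrate and 100% = DMSO lacking glucose-6-phosphate substrate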
Diaph ctr 10uM: counter-screen for P. falciparum G6PD inhibitors: diaphorase inhibitors, oxidizers; shares compounds with PfGluPho inh; diaphorase-coupled resazurin reduction, fluorescence, NADPH 10 uM; inhibition, % at 20 µM; 820 compounds, 39% hits;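 active = average inhibition reaching 50% or more with the compound at 20 µM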;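 note: resorufin red fluorescence formed as diaphorase reduces resazurin using NADPH; 0% = DMSO with enzyme and 100% = DMSO without enzyme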
Diaph ctr 30uM: diaphorase inhibition or oxidation at 30 uM NADPH; shares compounds with PfGluPho inh; Diaphorase/resazurin coupled assay, resorufin fluorescence; inhibition, % at 20 µM; 820 compounds, 29% hits; AID 504863;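 active = inhibition averaging 50% or more, tested at 20 µM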;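 note: 0% = DMSO with enzyme and 100% = DMSO wells lacking diaphorase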
* marks the source's active call; other numbers are inactive results; . = no result given. An excerpt weighted towards active compounds, which were near 1.3% of everything screened.

SMILES	G6PDH CS	PfGluPho inh	HKDC1 inhibitor	Diaph inh CS	PfG6PD confirm	others
COc1ccc(C(CNC(=O)CNC(=O)c2cccc(C)c2)N2CCCCC2)cc1 (configuration not stated)	.	-4	-1	.	.
CC1CCc2nc3sc4c(c3c(N)c2C1)CCCC4 (configuration not stated)	10	91*	-1	14	41
CC(c1ccccc1)N(C)C(=O)CSc1nnc(C2CC2)n1C1CC1 (configuration not stated)	.	7	-2	.	.
CN(CC(=O)Nc1ccccc1Br)C(=O)c1ccccc1OCc1ccc(Cl)cc1	.	59*	-1	.	30
CCOC(=O)C1(C)C(=O)CC2c3nc4ccccc4cc3CN2C1=O (configuration not stated)	.	11	.	.	.
Cc1cc(C)c2c(N)c(C(=O)N3CCCCCC3)sc2n1	0	70*	0	6	1
Nc1ccc(C2=Nc3cccc4cccc(c34)N2)cc1	22	18	-1	1	.
CC(=O)N1CCN(c2ccc(NCc3cccc4ccccc34)cc2)CC1	.	63*	8	.	24
Cc1nc2c(C)c(C)c(C)c(C)c2nc1C	.	3	0	.	.
CCc1cc(-c2n[nH]c(C)c2-c2ccccc2Cl)c(O)cc1OC	.	98*	4	.	51*	Diaph ctr 10uM=55*;Diaph ctr 30uM=34
C=C(C)c1nc(Oc2ccccc2)nc(Oc2ccccc2)n1	.	17	6	.	.
O=C(Nc1sc2c(c1C(=O)O)CCCC2)c1ccc(Cl)cc1	.	124*	5	.	77*	Diaph ctr 10uM=73*;Diaph ctr 30uM=72*
O=C(Oc1ccc(C(=S)N2CCOCC2)cc1)c1ccc([N+](=O)[O-])cc1[N+](=O)[O-]	.	21	-2	.	.
O=C(C1CCC(=O)N(C2CC2)C1)N1CCC(Oc2ccccc2F)CC1 (configuration not stated)	.	-2	-7	.	.
Cc1cccc(NC(=O)c2ncn3c2C(=O)NC[C@H]3C)c1	.	-5	.	.	.
Cc1ccc(S(=O)(=O)N2CCOCC2)cc1NC(=O)c1cc(-c2ccccn2)nc2ccccc12	.	10	-3	.	.
COC(=O)C1=C(O)/C(=C\c2ccc(CNS(=O)(=O)c3ccc(Cl)cc3)o2)N=C1C	-23	-12	-6	26	.
CSc1nc(=NC(C)=O)ss1	25	68*	-9	4	38
Oc1ccc(NCc2ccccc2OCc2ccccc2)cc1	5	73*	15	16	50*	Diaph ctr 10uM=-10;Diaph ctr 30uM=-16
CCN1C(=O)/C(=C/C=C2/CCCN2C)OC1=S	14	-2	-9	30	.
O=C(CSc1nnc(SCc2ccc(Cl)cc2)s1)N/N=C/c1c[nH]c2ccccc12	6	60*	13	25	33
C[C@H]1CN([C@@H](C)CO)C(=O)CCCn2nncc2CO[C@@H]1CN(C)Cc1ccccc1C(F)(F)F	.	-13	.	.	.
O=C(Nc1cccc(F)c1)c1ccc(-c2ccccc2Cl)o1	18	79*	2	10	-7
COc1ccc(OC)c(CCNC(=O)Cn2sc3nc(C)cc(C)c3c2=O)c1	-2	.	.	6	.
O=C(O)C(Cc1ccccc1)N1C(=O)C=CC1=O (configuration not stated)	.	90*	.	.	85*	Diaph ctr 10uM=18;Diaph ctr 30uM=2
SMILES	G6PDH CS	PfGluPho inh	HKDC1 inhibitor	Diaph inh CS	PfG6PD confirm	others
Cc1nnc(NC(=O)c2ccc3ccccc3c2)s1	.	20	4	.	.
CS(=O)(=O)c1ccc2nc(N)sc2c1	4	4	3	9	.
Nc1ccc(Cc2ccc(N)c(O)c2)cc1O	27	72*	3	14	46
Oc1ccc(N2CCN(Cc3c(-c4ccccc4)nc4ccccn34)CC2)cc1	.	59*	2	.	-1
Cc1nnc(Sc2cc(NCCO)c([N+](=O)[O-])c3nonc23)s1	12	86*	10	40	68*	Diaph ctr 10uM=-1;Diaph ctr 30uM=20
CC(=NNC(=S)N(Cc1ccccn1)Cc1ccccn1)c1cnccn1	.	20	-38	.	.
CCCCNc1c(-c2cccc(-c3cc(C(C)=O)cs3)c2)nc2ccc(C)cn12	.	67*	0	.	13
CC1=CC(C)(C(Cl)(Cl)Cl)C(C)=CC1=NO (configuration not stated)	.	9	.	.	.
COc1cc(CNc2ccc3[nH]c(=O)[nH]c3c2)cc(Cl)c1OCC(=O)NC(C)(C)C	-52	83*	11	73*	38
